The values below come from PubChem BioAssay.

Assay [1] is described as follows: inhibitors of TNFa-induced NFkB p65 translocation, primary screen, imaging, HUVEC, MLSMR starter and 10KST1 sets (AID 438;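 active = inhibition above 20% together with a positive visual image hit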;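 note: compound added about 3h40 before a 20 min TNFalpha stimulation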;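 for inhibition: signal is the nuclear over cytoplasmic p65 intensity ratio per well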). Particulars: HUVEC TNFa-induced p65 nuclear translocation; cell count: measured here: nuclei count (cytotoxicity indicator), at 2.08 µM; inhibition: at 2 µM, stronger effect = higher value, 0% TNFa-plus-vehicle, 100% no-TNFa wells.
Assay [2] in a line: reduction of polyQ htt aggregates in cells – imaging, exon1htt(103Q)mCFP cells, high-content imaging, primary screen (AID 483;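 active = visual image review flags a hit and inhibition of aggregation exceeds 20%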;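 note: compound exposure lasted 3 days before fixation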;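 for nuclei count: percent of the per-plate median nuclei count of sample wells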). Particulars: exon1htt(103Q)mCFP cell line, aggregate imaging, at 2 µM; inhibition of aggregation: stronger effect = higher value; nuclei count: measured here: cell count, toxicity.
Assay [3] is described as follows: endothelial E-selectin expression blockers – imaging, HUVEC, immunofluorescence, MLSMR starter and 10KST1 sets, primary screen (AID 487;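 active = visually confirmed hit in the image check and inhibition above 20%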;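 for inhibition: signal is fraction of cell area covered by stained E-selectin grains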;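 for nuclei count: 100% = median nuclei count of all wells on the same plate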). Conditions: HUVEC TNFalpha-induced E-selectin immunofluorescence imaging, at 2 µM; inhibition: stronger effect = higher value; nuclei count: measured here: cell number, toxicity.
The target in assay [4] is Voltage-gated potassium channel subunit beta-2 (Rattus norvegicus) (UniProt P62483). As to the kind of experiment: inhibitors of rat Kvbeta2 reductase activity – biochemical, NADPH fluorescence, primary screen (AID 622;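 active = fluorescence slope higher than the sample average by over 3 SD, cut at about -0.22 in these data, passing the limit was not always enough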;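 note: slope of raw intensity against log time taken from 70 to 1610 s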). Particulars: recombinant KvBeta, 4-cyanobenzaldehyde reduction, at 10 µM, stronger effect = higher value.
Chain of Voltage-gated potassium channel subunit beta-2 (Rattus norvegicus) (P62483 whole entry, looked up): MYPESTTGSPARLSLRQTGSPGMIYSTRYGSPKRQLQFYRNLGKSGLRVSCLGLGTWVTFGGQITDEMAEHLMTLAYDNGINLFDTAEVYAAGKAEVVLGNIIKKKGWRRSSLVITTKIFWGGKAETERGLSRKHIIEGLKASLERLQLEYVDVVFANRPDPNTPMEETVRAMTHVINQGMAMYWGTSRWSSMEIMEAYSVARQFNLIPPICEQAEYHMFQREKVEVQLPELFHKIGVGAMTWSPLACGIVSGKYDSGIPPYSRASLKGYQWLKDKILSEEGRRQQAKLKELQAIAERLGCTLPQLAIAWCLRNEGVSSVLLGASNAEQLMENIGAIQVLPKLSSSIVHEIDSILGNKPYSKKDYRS
Assay [5] shares this target. Kind of assay: enhancers of rat Kvbeta2 NADPH turnover – biochemical, NADPH fluorescence, primary screen (AID 623;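 active = NADPH fluorescence slope more negative than the mean of all samples by about 3 SD, 99.7% confidence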;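 note: fluorescence intensity change per second fitted from 20 to 320 s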). Particulars: Recombinant KvBeta, NADPH fluorescence decrease slope, 10 min; at 10 µM; stronger effect = lower value.
Assay [6] addresses Muscarinic acetylcholine receptor M4 (Homo sapiens) (UniProt P08173). As to the kind of experiment: M4-linked GIRK flux change, two-sided – cell-based, HEK293 M4/GIRK, thallium flux, BTC-AM, M4 allosteric agonist project, primary screen (AID 625;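 active = fluorescence slope after compound addition differing from the mean of all tested samples at 99.7% confidence, mostly higher but some lower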;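 note: thallium influx through GIRK channels coupled to M4 in HEK293 cells with BTC-AM dye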). Particulars: at 10 µM, actives lie on both sides. Summed up: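 Material: HEK293 cells with M4 receptor and GIRK channels; Times: cells overnight at 37 °C, BTC-AM loading 1 h, reads 2 min total; Technique: kinetic BTC-AM fluorescence sampled at 1 Hz, 10 s pre-addition baseline; Read-out basis: slope over 15–24 s of trace normalized to starting intensity; Controls: carbachol positive, DMSO negative.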

Assay [7] can be described thus: blockers of RIG-like receptor reporter activation – cell-based, Sendai virus stimulus, luciferase, 10K MLSCN set, TLR/RLR signaling modifier project, primary screen (AID 602276).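 Note: firefly luciferase from ISG56 promoter only with Renilla not read in this screen; 0% = Sendai virus plus DMSO and 100% = medium plus DMSO without virus.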 Particulars: HEK293 RL24 IRF3 luciferase reporter, at 10 µM, stronger effect = higher value. (A reporter such as luciferase makes a cellular process visible.)
A short description of assay [8]: TLR3 IRF3 reporter activation blockers – cell-based, poly I:C stimulus, luciferase, 10K MLSCN set, primary screen (AID 602277;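 active = inhibition of the reporter signal at or above 50%; inactive = inhibition below 50%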). Particulars: HEK293-TLR3 RL24 IRF3 luciferase reporter, at 10 µM, stronger effect = higher value.

Active and inactive are the calls of the source.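 Rule for the calls, unless noted: active = inhibition at or above 50% at 10 µM; inactive = inhibition below 50%.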

Chain of Muscarinic acetylcholine receptor M4 (Homo sapiens) (P08173 whole entry, looked up): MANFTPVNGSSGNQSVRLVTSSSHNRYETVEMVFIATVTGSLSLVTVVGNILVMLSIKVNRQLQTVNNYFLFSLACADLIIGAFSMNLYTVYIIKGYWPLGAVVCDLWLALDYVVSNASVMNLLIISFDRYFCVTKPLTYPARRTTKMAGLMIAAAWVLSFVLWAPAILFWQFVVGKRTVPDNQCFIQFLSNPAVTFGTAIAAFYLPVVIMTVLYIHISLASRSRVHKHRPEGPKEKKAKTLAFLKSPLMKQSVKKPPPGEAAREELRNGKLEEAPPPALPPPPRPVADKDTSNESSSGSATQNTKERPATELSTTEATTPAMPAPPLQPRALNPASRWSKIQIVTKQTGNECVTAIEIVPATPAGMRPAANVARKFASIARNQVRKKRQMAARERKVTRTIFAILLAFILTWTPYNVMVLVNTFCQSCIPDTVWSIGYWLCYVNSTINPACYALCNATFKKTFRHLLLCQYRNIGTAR

For `COc1ccc(N2CCN(C(c3cccs3)C(C)NC(=O)c3ccco3)CC2)cc1` (configuration not stated), the cell count in assay [1] worked out at 467. The inhibition (as a rule, the drop in the measured response relative to a control, in per cent) is 5.5% (inactive) in assay [1], 11.8% (inactive) in assay [3], 8.09% (inactive) in assay [7] and 22.4% (inactive) in assay [8]. The inhibition of aggregation in assay [2] is -7.1% (inactive). Also, the nuclei count in assay [2] was 83.9%; in assay [3] it was 101%. Further, the fluorescence slope in assay [4] is -0.368 (inactive); in assay [6] it was 0.00502 (inactive). For the same compound, the NADPH fluorescence slope in assay [5] was -7.2e-05 (inactive).

In the case of `COc1ccc(Br)cc1S(=O)(=O)N1CCOCC1`, the cell count in assay [1] worked out at 336. Further, the inhibition is 5% (inactive) in assay [1], -6.1% (inactive) in assay [3], 17.4% (inactive) in assay [7] and 16.5% (inactive) in assay [8]. The inhibition of aggregation in assay [2] is -25.8% (inactive). Further, the nuclei count stood at 119% in assay [2] and 113% in assay [3]. Moreover, the figures for the fluorescence slope in assay [4] and in assay [6] were -0.462 (inactive) and 0.00557 (inactive), respectively. Besides, the NADPH fluorescence slope in assay [5] is -3.5e-05 (inactive).

Take `NC1=NC(c2ccc(Br)cc2)n2c(nc3ccccc32)N1` (configuration not stated): the cell count in assay [1] is 779. Also, the inhibition in assay [1] was 4.8% (inactive); in assay [3], -44.9% (inactive); in assay [7] it was 17.6% (inactive); in assay [8] it was 25% (inactive). Further, in assay [2], the inhibition of aggregation is -6.6% (inactive). Further, the nuclei count in assay [2] is 105%; in assay [3], 106%. The fluorescence slope was -0.556 (inactive) in assay [4] and 0.00498 (inactive) in assay [6]. The NADPH fluorescence slope in assay [5] is -1.5e-06 (inactive).

For `O=S(=O)(c1ccc2c(c1)OCCO2)N(Cc1ccc(F)cc1)Cc1nnc(-c2cccs2)o1`, the cell count in assay [1] was 383. The inhibition in assay [1] was -21.4% (inactive); in assay [3] it was -14.4% (inactive); in assay [7], 13.3% (inactive); in assay [8], 26.7% (inactive). Besides, the inhibition of aggregation in assay [2] is -14.7% (inactive). Besides, the nuclei count in assay [2] was found to be 106%; in assay [3], 119%. Besides, the values for the fluorescence slope in assay [4] and in assay [6] were -0.543 (inactive) and 0.00797 (inactive), respectively. Also, the NADPH fluorescence slope in assay [5] was -0.000116 (inactive).

In the case of `COc1ccc(OC)c(NC(=O)CSc2ncccc2C(=O)O)c1`, the cell count in assay [1] was found to be 409. Besides, the inhibition in assay [1] is 0% (inactive); in assay [3], -120% (inactive); in assay [7] it was -1.78% (inactive); in assay [8] it was 9.5% (inactive). For the same compound, the inhibition of aggregation in assay [2] was -10.4% (inactive). Moreover, the nuclei count was 7.1% in assay [2] and 125% in assay [3]. Also, the fluorescence slope is -0.495 (inactive) in assay [4] and 0.00462 (inactive) in assay [6]. Further, in assay [5], the NADPH fluorescence slope was -0.000268 (inactive).

For `CCN(Cc1nc2cc(OC)c(OC)cc2c(=O)[nH]1)C(=O)c1ccc(S(=O)(=O)N(C)C)cc1`, the cell count in assay [1] is 311. Moreover, the inhibition in assay [1] is 11.1% (inactive); in assay [3], 14.8% (inactive); in assay [7], 13.8% (inactive); in assay [8], 28.7% (inactive). Besides, the inhibition of aggregation in assay [2] was -0.9% (inactive). Also, the nuclei count in assay [2] is 119%; in assay [3], 89.6%. Further, the fluorescence slope is -0.399 (inactive) in assay [4] and 0.00948 (inactive) in assay [6]. In addition, the NADPH fluorescence slope in assay [5] was -0.000108 (inactive).

On to `CCOC(=O)C1CCCN(C(=O)c2cc(=O)c3ccccc3o2)C1` (configuration not stated), for which the cell count in assay [1] turned out to be 376. Also, the inhibition was -18.9% (inactive) in assay [1], -38.4% (inactive) in assay [3], 14.5% (inactive) in assay [7] and 19.9% (inactive) in assay [8]. Further, in assay [2], the inhibition of aggregation is -28.1% (inactive). The nuclei count in assay [2] worked out at 114%; in assay [3] it was 98.7%. The results for the fluorescence slope in assay [4] and in assay [6] were -0.426 (inactive) and 0.00575 (inactive), respectively. Moreover, the NADPH fluorescence slope in assay [5] was 2.6e-05 (inactive).
